Data reported in publication PMC10905627 (Oncogene, 2018).
Where two headings read alike, the source gives them in different places.

Experiments:
[1] = Metabolic stability in mouse liver microsomes; format: in vitro ADME
[2] = target: T1, ALK2/ACVR1 (Homo sapiens, UniProt Q04771); assay: IC50 kinase assay ALK2; format: biochemical; details: ATP 10 μM
T1 sequence (Q04771 21-509): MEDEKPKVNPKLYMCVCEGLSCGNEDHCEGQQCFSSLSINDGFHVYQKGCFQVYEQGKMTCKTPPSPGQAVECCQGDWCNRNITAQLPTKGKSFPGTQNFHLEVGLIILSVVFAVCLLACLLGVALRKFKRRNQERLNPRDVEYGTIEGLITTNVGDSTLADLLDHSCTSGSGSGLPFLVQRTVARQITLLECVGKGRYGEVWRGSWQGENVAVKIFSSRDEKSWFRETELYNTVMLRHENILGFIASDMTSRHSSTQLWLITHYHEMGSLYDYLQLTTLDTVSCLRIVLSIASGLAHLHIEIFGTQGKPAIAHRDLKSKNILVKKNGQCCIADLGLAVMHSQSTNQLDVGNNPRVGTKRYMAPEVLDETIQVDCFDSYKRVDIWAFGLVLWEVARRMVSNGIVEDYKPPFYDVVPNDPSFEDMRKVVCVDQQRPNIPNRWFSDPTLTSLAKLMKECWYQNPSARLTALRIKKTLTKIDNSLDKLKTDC

[3] = target: ALK3/BMPR1A (Homo sapiens, UniProt P36894); assay: IC50 kinase assay ALK3; format: biochemical; details: ATP 10 μM
Sequence of ALK3/BMPR1A (P36894 24-532): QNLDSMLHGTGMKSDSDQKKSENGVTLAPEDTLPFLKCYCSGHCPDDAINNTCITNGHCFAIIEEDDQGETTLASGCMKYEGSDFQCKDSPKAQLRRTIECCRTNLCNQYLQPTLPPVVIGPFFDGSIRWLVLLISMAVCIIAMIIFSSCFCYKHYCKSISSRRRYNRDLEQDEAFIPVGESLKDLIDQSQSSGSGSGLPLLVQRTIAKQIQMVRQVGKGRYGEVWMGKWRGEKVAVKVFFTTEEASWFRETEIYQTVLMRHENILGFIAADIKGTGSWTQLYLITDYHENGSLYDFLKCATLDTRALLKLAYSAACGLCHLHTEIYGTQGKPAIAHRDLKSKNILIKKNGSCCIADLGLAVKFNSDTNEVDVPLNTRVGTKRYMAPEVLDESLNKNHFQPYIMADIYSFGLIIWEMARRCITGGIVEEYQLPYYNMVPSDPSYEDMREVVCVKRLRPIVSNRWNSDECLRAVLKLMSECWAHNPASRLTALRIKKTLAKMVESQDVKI

[4] = target: ALK6/BMPR1B (Homo sapiens, UniProt O00238); assay: IC50 kinase assay ALK6; format: biochemical; details: ATP 10 μM
Sequence of ALK6/BMPR1B (O00238 14-502): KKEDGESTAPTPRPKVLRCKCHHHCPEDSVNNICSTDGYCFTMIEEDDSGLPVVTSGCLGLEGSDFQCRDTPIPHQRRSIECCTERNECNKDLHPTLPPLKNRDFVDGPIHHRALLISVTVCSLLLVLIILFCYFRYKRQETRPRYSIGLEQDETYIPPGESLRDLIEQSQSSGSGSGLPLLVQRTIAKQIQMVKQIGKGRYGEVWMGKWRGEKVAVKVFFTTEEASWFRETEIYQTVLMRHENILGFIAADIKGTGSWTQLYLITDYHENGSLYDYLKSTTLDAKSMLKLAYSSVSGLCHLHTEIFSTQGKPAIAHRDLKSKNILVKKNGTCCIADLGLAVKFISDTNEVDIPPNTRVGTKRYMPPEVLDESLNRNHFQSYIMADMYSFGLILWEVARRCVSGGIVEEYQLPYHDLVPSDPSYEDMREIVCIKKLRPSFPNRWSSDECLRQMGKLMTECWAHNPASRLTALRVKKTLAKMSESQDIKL

[5] = target: T2, BMPR2 (Homo sapiens, UniProt Q13873); assay: IC50 kinase assay BMPR2; format: biochemical
T2 sequence (Q13873 27-1038): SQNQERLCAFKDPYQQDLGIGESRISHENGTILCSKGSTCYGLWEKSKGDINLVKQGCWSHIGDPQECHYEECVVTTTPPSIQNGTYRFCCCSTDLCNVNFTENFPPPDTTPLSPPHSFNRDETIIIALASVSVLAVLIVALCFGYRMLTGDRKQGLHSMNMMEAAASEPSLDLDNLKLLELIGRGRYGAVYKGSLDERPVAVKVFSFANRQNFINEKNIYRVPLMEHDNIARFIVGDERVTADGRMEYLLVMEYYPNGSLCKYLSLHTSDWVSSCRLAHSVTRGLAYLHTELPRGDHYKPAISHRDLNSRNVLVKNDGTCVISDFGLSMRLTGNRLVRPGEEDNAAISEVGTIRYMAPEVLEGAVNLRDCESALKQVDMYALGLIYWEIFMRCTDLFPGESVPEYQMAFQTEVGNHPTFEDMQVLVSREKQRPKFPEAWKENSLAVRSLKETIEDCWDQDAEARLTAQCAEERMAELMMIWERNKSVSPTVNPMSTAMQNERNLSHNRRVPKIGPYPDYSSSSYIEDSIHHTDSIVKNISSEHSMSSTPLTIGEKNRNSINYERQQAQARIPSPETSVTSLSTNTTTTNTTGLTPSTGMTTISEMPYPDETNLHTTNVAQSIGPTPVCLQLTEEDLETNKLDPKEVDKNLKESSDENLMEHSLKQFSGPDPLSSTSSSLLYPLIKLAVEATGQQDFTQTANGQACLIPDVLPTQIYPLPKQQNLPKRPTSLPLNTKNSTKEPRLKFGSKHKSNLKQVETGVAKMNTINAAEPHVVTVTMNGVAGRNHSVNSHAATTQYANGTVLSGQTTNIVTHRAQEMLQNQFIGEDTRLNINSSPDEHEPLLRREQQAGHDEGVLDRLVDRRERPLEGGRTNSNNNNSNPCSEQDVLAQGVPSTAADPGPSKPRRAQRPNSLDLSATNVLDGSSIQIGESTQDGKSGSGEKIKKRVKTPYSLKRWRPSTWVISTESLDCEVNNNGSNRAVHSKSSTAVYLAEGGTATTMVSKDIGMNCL

[6] = Toxicity studies in NSG mice; format: in vivo
[7] = tested on: Id1 promoter; assay: Id1-luciferase reporter assay in H1299 cells; format: cell-based, human; details: H1299 cells stably expressing reporter, 48 h
How it was run: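 H1299 cells stably carrying an Id-1 promoter–luciferase reporter were exposed to test compound for 48 h. Cells were then lysed and luminescence read on a luminometer. The experiment was run twice.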

[8] = tested on: H1299 lung cancer cells; assay: Cell viability; format: cell-based, human
[9] = tested on: H1299 cells; assay: Annexin V / 7-AAD staining; format: cell-based, human; details: H1299, 2.5 μM, 48 h, vs DMSO
How it was run: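 H1299 cells in six-well plates exposed to DMSO or test compound at 2.5 μM for 48 h. They were then stained with labeled Annexin V and 7-AAD per kit instructions and analysed by flow cytometry. 7-AAD-positive, Annexin V-negative cells counted as necrotic. Experiments run at least 3 times.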

[10] = tested on: H1299 cells; assay: TUNEL assay; format: cell-based, human; details: H1299, 24 h
[11] = tested on: caspase-3, PARP in H1299 cells; assay: Western blot of activated caspase-3 and PARP; format: cell-based, human; details: H1299, 3 days
How it was run: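 H1299 cells treated with test compound, and total protein quantified by BCA. Lysates separated by SDS-PAGE onto nitrocellulose and blocked at least 2 h. Probed overnight at 4 °C with rabbit monoclonal anti-activated caspase-3 and anti-PARP, with actin or GAPDH as loading control. Secondary antibody 1 h at room temperature, then enhanced chemiluminescence detection.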

[12] = tested on: H1299 tumors; assay: H1299 tumor xenografts in NSG mice without immune cells; format: in vivo, mouse
[13] = tested on: Id1, TAK1, XIAP in H1299 tumors; assay: Western blot of BMP downstream targets in H1299 tumor xenografts; format: in vivo, mouse; details: NSG mice, 4 days
How it was run: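 Xenografts made by intradermal flank injection of 2 million H1299 cells into NSG mice. At about 4 mm × 4 mm, mice received test compound at 3 or 10 mg/kg twice daily, or DMSO, for four days. Tumor protein (BCA-quantified) run on SDS-PAGE and blotted to nitrocellulose. Probed with anti-Id1, anti-pTAK1 and anti-XIAP (primary overnight at 4 °C), then ECL detection.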

[14] = NSG mice, IP 3 mg/kg, 10 mg/kg twice daily for 4 days

c1ccc2c(-c3cnn4cc(-c5ccc(OCCN6CCCCC6)cc5)cnc34)ccnc2c1 [JL5]
ClearanceINT [1]: 129 mL/min/kg | intrinsic clearance lower than that of DMH2 [1]: 48% | IC50 ALK2/ACVR1 [2]: single digit nanomolar | IC50 ([2]; read-out: IC50 ALK2/ACVR1): 1 nM | IC50 ALK3/BMPR1A [3]: single digit nanomolar | IC50 ([3]; read-out: IC50 ALK3/BMPR1A): < 5 nM | IC50 ALK6/BMPR1B [4]: single digit nanomolar | IC50 ([4]; read-out: IC50 ALK6/BMPR1B): 2 nM | IC50 ([5]; read-out: IC50 BMPR2, ATP 10 μM): 8510 nM | IC50 ([5]; read-out: IC50 for the BMP type II receptor BMPR2): ~8000 nM | signs of toxicity (anorexia, lethargy, loss of weight) ([6]; 21-day studies, 10 mg/kg intraperitoneal twice daily): no signs of toxicity | blood chemistry screen vs DMSO [6, 14]: no significant difference | histological examination of livers, lungs, kidneys [6, 14]: did not reveal any evidence of toxicity | systemic toxicity (loss of appetite, anorexia, lethargy) [6, 14]: no evidence of systemic toxicity | expression of the Id1-luciferase reporter [7]: dose-related decrease | cell death, JL5 compared with DMH2 ([8]; H1299, 2.5 μM, 3 days): same amount of cell death | dead and live cells vs DMSO control ([8]; H1299, 7 days): majority of the H1299 cells treated with JL5 were dead | percentage of cells in late apoptosis / necrosis (Annexin V, 7-AAD) [9]: significant increase in the percentage of cells in late stages of apoptosis as well as necrosis | DNA double-stranded breaks (TUNEL) [10]: induces DNA double-stranded breaks | activation of caspase-3 and cleavage of PARP [11]: induced the activation of caspase-3 and cleavage of PARP | regression in tumor size ([12]; 10 mg/mL, from treatment day 5 to day 14): ~ 35% | tumor cell death or proliferation (H&E, Ki67) ([12]; after 21 days of treatment): No significant differences | expression of Id1 in tumors ([13]; 3 mg/mL): feedback increase in the expression of Id1 | protein expression of Id1, TAK1, XIAP in tumors ([13]; 10 mg/kg): decreased protein expression of Id1 and TAK1 but not XIAP
